This is a sample that favours compounds with a hit; in the whole collection about 2.2% have one here.
Runt-SMMHC FRET = Runt domain-CBFb-SMMHC interaction inhibition | Cerulean-Runt/Venus-CBFb-SMMHC FRET ratio 530/480, 1 h | Q01196+Q13951 | 220,000 tested, 0.74% active | inhibition, % at 20 µM;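 active = mean inhibition across duplicate retests at 20 µM reaching about 50%, limit read from the data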;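 note: 0% = DMSO wells and 100% = wells with excess untagged CBFb-SMMHC; inhibitors lower the FRET ratio by blocking Runt binding to CBFb-SMMHC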
Hck Nef HTS = inhibitors of human Hck kinase activated by Nef | inhibition, % at 20 µM | 220,000 tested, 0.68% active | Recombinant Hck-YEEI plus Nef, Z-Lyte FRET kinase assay | P08631;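 active = Hck-Nef kinase inhibition above about 50%, limit read from the data; inactive = inhibition below that limit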;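 note: 0% = DMSO with Hck plus Nef and 100% = Hck alone without Nef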
eIF4E-4G inh = inhibitors of eIF4E and eIF4G interaction in translation initiation | P63073+Q04637 | inhibition, % at 21.7 µM | 220,000 tested, 0.37% active | TR-FRET eIF4E-eIF4GI(517-606) binding, 2 h;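 active = inhibition above about 30%, limit read from the data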;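 note: 0% = full FRET control wells and 100% = background wells lacking eIF4GI fragment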
Runt-CBFb FRET = inhibitors of human RUNX1 Runt domain binding to CBFb; Q01196+Q13951; Cerulean-Runt/Venus-CBFb FRET ratio 530/480, 1 h; inhibition, % at 20 µM; 220,000 tested, 0.46% active; AID 1496;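 active = inhibition over about 50% at 20 µM in the single-dose screen, limit read from the data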;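 note: 0% = DMSO wells and 100% = excess unlabeled CBFb competitor control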
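Reagent – Venus-CBFb binding partner, 100 nM · Assay system – Cerulean-tagged RUNX1 Runt domain (FRET donor) fusion protein · Input – 100 nM per protein · Incubation – two 1 h room-temperature incubations shielded from light · Measured by – FRET fluorescence · Medium – Tris buffer pH 7.5 with salts and BSA · Benchmarks – unlabeled CBFb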
RanGTP-Impb inh = inhibitors of RanGTP-importin-beta interaction, primary screen, biochemical, FRET, CFP-Ran, YFP-importin-beta, homogeneous. 300,000 tested, 1.1% active. cell-free CFP-Ran/YFP-importin-beta FRET ratio. inhibition, % (no concentration beside the values);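 active = more than half of the replicate wells show a fall in the fluorescence ratio signal beyond about 16%, limit read from the data, passing the limit was not always enough; inconclusive = exactly half of the replicate wells pass the set limit; inactive = fewer than half of replicates pass the limit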;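 note: 0% = DMSO wells and 100% = Ran loaded with GDP instead of GTP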
PERK inhibitor = blocks human PERK kinase. Q9NZJ5. AID 1416. CHO PERK-DD fusion, SEAP luminescence translation reporter. inhibition, % at 5.6 µM. 220,000 tested, 0.17% active;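 active = inhibition above the mean inhibition of all tested compounds plus 3 SD, set separately per screening campaign, cut at about 2.9% in these data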;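 note: PERK kinase domain activated by AP20187 dimerizer at 100 nM; 0% = DMSO with dimerizer and 100% = rapamycin at 8.4 µM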
* hit, by the source's call; ? = inconclusive; · = no result given; [ ] = dose if it differs, or a comment.

SMILES	Runt-SMMHC FRET	Hck Nef HTS	eIF4E-4G inh	Runt-CBFb FRET	RanGTP-Impb inh	PERK inhibitor
O=C(Cn1nnc(-c2cccs2)n1)NCc1ccco1	-1.1	-5.3	-0.8	-1.4	2.3	2.9*
Cc1ccc(NC2=CC(=O)CC(C)(C)C2)cc1C	2.5	-1.1	-1.9	-0.2	1.1	0.4
COc1cccc2[nH]c3ccccc3c(=O)c12	·	·	·	·	126.6*	·
CCOC(=O)N1CCN(c2nc3c(C)cccn3c(=O)c2C=O)CC1	·	·	·	·	1.7	·
N#Cc1c(-c2cccs2)nc(SCC(=O)c2cccs2)[nH]c1=O	-3.5	14.2	-6.3	-3.1	1.9	2.7
O=c1[nH]c(N/N=C\c2ccc(F)cc2)nc2ccccc12	18.7	24.1	-2.5	15.7	38.3*	0.2
COc1cc(/C=N/NC(=O)C2c3ccccc3Oc3ccccc32)ccc1O	-13.4	5.1	40.8*	-0.4	-2.6	0.9
O=C(Cc1ccccc1Cl)NNC(=O)Nc1ccccc1	3.3	4.9	0.6	-1.4	-3.2	0.7
CCCc1cc(=O)oc2c(CN3CCOCC3)c(O)ccc12	90.4*	65.2*	-5.1	·	5.0	1.3
CCOC(=O)N1CCN(C(=O)c2ccc3c(=O)n(CCOC)c(=O)[nH]c3c2)CC1	-3.4	-0.5	-10.6	-1.8	-0.9	0.9
O=c1oc2c(CN3CCOCC3)c(O)ccc2c2ccccc12	-13.5	-2.0	2.9	·	-5.5	1.1
Cc1ccc(-n2c(=O)c(C#N)cc3c(=O)n4cccc(C)c4nc32)cc1	58.7*	67.1*	-33.3	122.2*	92.6*	0.4
O=C1CCNc2cc3ccccc3cc21	74.8*	8.0	-4.2	16.3	38.5*	0.2
O=C(O)c1cc2ccc3ccccc3c2oc1=O	96.9*	8.9	-0.7	27.7	?	0.7
CC1=C(C(=O)OCc2ccccc2)C(c2ccc([N+](=O)[O-])cc2)NC(=O)N1CCCC(=O)O (stereo not drawn)	·	·	·	·	-3.9	·
COc1ccc(OCCn2cc(/C=C(\C#N)C(=O)NCc3ccco3)c3ccccc32)cc1	85.5*	-13.0	4.8	-20.7	71.2*	0.6
COc1ccc(CCC(=O)N2CCCSC2=Nc2ccc(C(C)=O)cc2)cc1	-3.0	2.5	3.3	0.4	0.2	0.2
CC(C)CCCN1C(Nc2ccccc2)=NC[C@@H]1Cc1ccccc1	·	·	·	·	-2.3	·
O=C(N/N=C/c1ccc(N2CCCC2)c([N+](=O)[O-])c1)c1cccnc1	2.0	7.7	0.0	11.9	?	1.4
COC(=O)c1ccc(NC(=O)CCCCCn2nnc3ccccc3c2=O)cc1	·	·	·	·	-2.6	·
O=C(Cc1ccccc1)N1CCC2(CC1)NCCc1[nH]cnc12	·	·	·	·	1.2	·
CC(C)c1cc(C(=O)N/N=C/c2ccoc2)cs1	·	·	·	·	3.6	·
Cn1cc(/C=N\O)nc2c(=O)n(-c3ccccc3)c(=O)nc1-2	94.6*	29.7	0.1	83.5*	33.5*	-0.6
CC1(C)CC(=O)C=C(Nc2cccc(O)c2)C1	3.1	2.8	-0.7	1.2	44.6*	1.0
N#C/C(=C\c1ccc(F)cc1)C(=O)Nc1ccccn1	·	·	·	·	38.8*	·
SMILES	Runt-SMMHC FRET	Hck Nef HTS	eIF4E-4G inh	Runt-CBFb FRET	RanGTP-Impb inh	PERK inhibitor
C/C=C/C=N/Nc1nc(-c2ccc([N+](=O)[O-])cc2)cs1	-3.4	1.6	2.7	3.7	-1.3	0.2
c1ccc2[nH]c(SN3CCOCC3)nc2c1	62.0*	-1.6	43.6*[fluorescence artefact?]	3.6	·	0.9
O=C(CN1CCN(Cc2ccc3c(c2)OCO3)CC1)N1CCc2[nH]c3ccccc3c2C1	-10.5	2.6	-4.4	-6.2	32.0*	-0.9
CCOC(=O)c1c(NC(=O)c2ccccc2Cl)sc2c1CCc1ccccc1-2	9.4	10.8	-0.8	36.5	1.2	-0.8
Cc1sc2nc3ccc(NCc4ccco4)nn3c(=O)c2c1C	60.4*	3.2	-13.6	6.2	7.4	0.3
COc1cc(/C=N\Nc2nc(-c3ccc(C)cc3)c(NC(C)=O)s2)ccc1O	-3.1	105.4*	2.0	14.9	-1.1	1.0
